Key:
Type in all cases: functional
Conditions in all cases: read-out: Activity
CCRF-CEM = test: Growth inhibition of human CCRF-CEM cells assessed as cell growth at 10 uM incubated for 48 hrs by sulforhodamine B assay relative to control
Method in brief: (§1)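 NCI Developmental Therapeutics Program NCI60 panel. Compounds that were active in the 10 µM one-dose screen went on to dose–response testing. Growth at each concentration is expressed relative to untreated control (100%). GI50 (concentration giving 50% of maximal inhibition of proliferation) and TGI (concentration giving total growth inhibition) were derived from the curves.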

HL-60(TB) = test: Growth inhibition of human HL-60(TB) cells assessed as cell growth at 10 uM incubated for 48 hrs by sulforhodamine B assay relative to control
Method in brief: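 Screened by the NCI Developmental Therapeutics Program on its panel of 60 human tumour cell lines. Compounds were first tested at a single 10 µM dose, and compounds active there went to dose-response curves. Growth is expressed relative to untreated control (100%). GI50 (50% of maximal proliferation inhibition) and TGI (total growth inhibition) were derived from the dose-response data.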

K562 = test: Growth inhibition of human K562 cells assessed as cell growth at 10 uM incubated for 48 hrs by sulforhodamine B assay relative to control
Method in brief: (§2)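 Submitted to the NCI Developmental Therapeutics Program for the NCI60 human tumour cell line panel. First screen at a single 10 µM concentration. Read-out is growth relative to untreated control cells set at 100%.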

RPMI-8226 = test: Growth inhibition of human RPMI-8226 cells assessed as cell growth at 10 uM incubated for 48 hrs by sulforhodamine B assay relative to control
Method in brief: (§3)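 Run by the NCI Developmental Therapeutics Program as part of its 60-line human tumour panel. Each compound tested at a single 10 µM dose. Growth expressed as % relative to untreated control cells (100%).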

A549 = test: Growth inhibition of human A549/ATCC cells assessed as cell growth at 10 uM incubated for 48 hrs by sulforhodamine B assay relative to control; method in brief: as §1
HOP-92 = test: Growth inhibition of human HOP-92 cells assessed as cell growth at 10 uM incubated for 48 hrs by sulforhodamine B assay relative to control; method in brief: as §2
NCI-H23 = test: Growth inhibition of human NCI-H23 cells assessed as cell growth at 10 uM incubated for 48 hrs by sulforhodamine B assay relative to control; method in brief: as §2
NCI-H322M = test: Growth inhibition of human NCI-H322M cells assessed as cell growth at 10 uM incubated for 48 hrs by sulforhodamine B assay relative to control; method in brief: as §2
COLO 205 = test: Growth inhibition of human COLO 205 cells assessed as cell growth at 10 uM incubated for 48 hrs by sulforhodamine B assay relative to control; method in brief: as §1
HCC 2998 = test: Growth inhibition of human HCC 2998 cells assessed as cell growth at 10 uM incubated for 48 hrs by sulforhodamine B assay relative to control; method in brief: as §1
SW-620 = test: Growth inhibition of human SW-620 cells assessed as cell growth at 10 uM incubated for 48 hrs by sulforhodamine B assay relative to control; method in brief: as §3
SF-268 = test: Growth inhibition of human SF-268 cells assessed as cell growth at 10 uM incubated for 48 hrs by sulforhodamine B assay relative to control; method in brief: as §3
SF-295 = test: Growth inhibition of human SF-295 cells assessed as cell growth at 10 uM incubated for 48 hrs by sulforhodamine B assay relative to control; method in brief: as §3
SF-539 = test: Growth inhibition of human SF-539 cells assessed as cell growth at 10 uM incubated for 48 hrs by sulforhodamine B assay relative to control; method in brief: as §3
U-251 = test: Growth inhibition of human U-251 cells assessed as cell growth at 10 uM incubated for 48 hrs by sulforhodamine B assay relative to control; method in brief: as §3
LOX IMVI = test: Growth inhibition of human LOX IMVI cells assessed as cell growth at 10 uM incubated for 48 hrs by sulforhodamine B assay relative to control; method in brief: as §2
MDA-MB-435 = test: Growth inhibition of human MDA-MB-435 cells assessed as cell growth at 10 uM incubated for 48 hrs by sulforhodamine B assay relative to control; method in brief: as §2
SK-MEL-28 = test: Growth inhibition of human SK-MEL-28 cells assessed as cell growth at 10 uM incubated for 48 hrs by sulforhodamine B assay relative to control; method in brief: as §3
UACC-62 = test: Growth inhibition of human UACC-62 cells assessed as cell growth at 10 uM incubated for 48 hrs by sulforhodamine B assay relative to control; method in brief: as §3
IGROV-1 = test: Growth inhibition of human IGROV-1 cells assessed as cell growth at 10 uM incubated for 48 hrs by sulforhodamine B assay relative to control; method in brief: as §2
OVCAR-3 = test: Growth inhibition of human OVCAR-3 cells assessed as cell growth at 10 uM incubated for 48 hrs by sulforhodamine B assay relative to control; method in brief: as §3
OVCAR-4 = test: Growth inhibition of human OVCAR-4 cells assessed as cell growth at 10 uM incubated for 48 hrs by sulforhodamine B assay relative to control; method in brief: as §3
OVCAR-5 = test: Growth inhibition of human OVCAR-5 cells assessed as cell growth at 10 uM incubated for 48 hrs by sulforhodamine B assay relative to control; method in brief: as §3
OVCAR-8 = test: Growth inhibition of human OVCAR-8 cells assessed as cell growth at 10 uM incubated for 48 hrs by sulforhodamine B assay relative to control; method in brief: as §3
NCI/ADR-RES = test: Growth inhibition of human NCI/ADR-RES cells assessed as cell growth at 10 uM incubated for 48 hrs by sulforhodamine B assay relative to control; method in brief: as §2
ACHN = test: Growth inhibition of human ACHN cells assessed as cell growth at 10 uM incubated for 48 hrs by sulforhodamine B assay relative to control
Method in brief: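 NCI Developmental Therapeutics Program NCI60 human tumour cell line panel, one-dose primary screen with every compound at 10 µM. Growth is expressed as % of untreated control cells (100%).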

PC-3 = test: Growth inhibition of human PC-3 cells assessed as cell growth at 10 uM incubated for 48 hrs by sulforhodamine B assay relative to control; method in brief: as §3
DU-145 = test: Growth inhibition of human DU-145 cells assessed as cell growth at 10 uM incubated for 48 hrs by sulforhodamine B assay relative to control; method in brief: as §1
MCF7 = test: Growth inhibition of human MCF7 cells assessed as cell growth at 10 uM incubated for 48 hrs by sulforhodamine B assay relative to control; method in brief: as §2
MDA-MB-231 = test: Growth inhibition of human MDA-MB-231 cells assessed as cell growth at 10 uM incubated for 48 hrs by sulforhodamine B assay relative to control; method in brief: as §2
Hs-578T = test: Growth inhibition of human Hs-578T cells assessed as cell growth at 10 uM incubated for 48 hrs by sulforhodamine B assay relative to control; method in brief: as §2
T47D = test: Growth inhibition of human T47D cells assessed as cell growth at 10 uM incubated for 48 hrs by sulforhodamine B assay relative to control; method in brief: as §3
MDA-MB-468 = test: Growth inhibition of human MDA-MB-468 cells assessed as cell growth at 10 uM incubated for 48 hrs by sulforhodamine B assay relative to control; method in brief: as §2

Cc1cc(C)cc(S(=O)(=O)n2ccc(-c3ccc4c(c3)CCC(C)(C)O4)n2)c1
growth at 10 µM (CCRF-CEM): 96.3%
growth at 10 µM (HL-60(TB)): 99.8%
growth at 10 µM (K562): 85.8%
growth at 10 µM (RPMI-8226): 73.2%
growth at 10 µM (A549): 80.8%
growth at 10 µM (HOP-92): 78.1%
growth at 10 µM (NCI-H23): 73.6%
growth at 10 µM (NCI-H322M): 92%
growth at 10 µM (COLO 205): 103%
growth at 10 µM (HCC 2998): 88.2%
growth at 10 µM (SW-620): 88.3%
growth at 10 µM (SF-268): 88.3%
growth at 10 µM (SF-295): 85%
growth at 10 µM (SF-539): 99.8%
growth at 10 µM (U-251): 85.6%
growth at 10 µM (LOX IMVI): 95%
growth at 10 µM (MDA-MB-435): 93.8%
growth at 10 µM (SK-MEL-28): 102%
growth at 10 µM (UACC-62): 73.9%
growth at 10 µM (IGROV-1): 105%
growth at 10 µM (OVCAR-3): 87.8%
growth at 10 µM (OVCAR-4): 67.3%
growth at 10 µM (OVCAR-5): 116%
growth at 10 µM (OVCAR-8): 91%
growth at 10 µM (NCI/ADR-RES): 79%
growth at 10 µM (ACHN): 92.8%
growth at 10 µM (PC-3): 82.4%
growth at 10 µM (DU-145): 89.8%
growth at 10 µM (MCF7): 81.5%
growth at 10 µM (MDA-MB-231): 93.5%
growth at 10 µM (Hs-578T): 92.7%
growth at 10 µM (T47D): 58.2%
growth at 10 µM (MDA-MB-468): 54.6%

COc1ccc(-c2ccn(S(=O)(=O)c3ccc(OC)cc3)n2)cc1
growth at 10 µM (CCRF-CEM): 71.3%
growth at 10 µM (HL-60(TB)): 99.4%
growth at 10 µM (K562): 57%
growth at 10 µM (RPMI-8226): 58.7%
growth at 10 µM (A549): 88.3%
growth at 10 µM (HOP-92): 38.8%
growth at 10 µM (NCI-H23): 79.8%
growth at 10 µM (NCI-H322M): 98.3%
growth at 10 µM (COLO 205): 118%
growth at 10 µM (HCC 2998): 88.1%
growth at 10 µM (SW-620): 82.1%
growth at 10 µM (SF-268): 95.6%
growth at 10 µM (SF-295): 72.7%
growth at 10 µM (SF-539): 87.3%
growth at 10 µM (U-251): 86.6%
growth at 10 µM (LOX IMVI): 88.8%
growth at 10 µM (MDA-MB-435): 88.4%
growth at 10 µM (SK-MEL-28): 99.2%
growth at 10 µM (UACC-62): 71.3%
growth at 10 µM (IGROV-1): 91.6%
growth at 10 µM (OVCAR-3): 89.3%
growth at 10 µM (OVCAR-4): 63%
growth at 10 µM (OVCAR-5): 90.2%
growth at 10 µM (OVCAR-8): 89.2%
growth at 10 µM (NCI/ADR-RES): 88.4%
growth at 10 µM (ACHN): 90.6%
growth at 10 µM (PC-3): 65.8%
growth at 10 µM (DU-145): 93.9%
growth at 10 µM (MCF7): 97.9%
growth at 10 µM (MDA-MB-231): 96.2%
growth at 10 µM (Hs-578T): 93.6%
growth at 10 µM (T47D): 58.8%
growth at 10 µM (MDA-MB-468): 59.3%

— ChEMBL document CHEMBL4715736, “Identification of anticancer agents based on the thieno[2,3-b]pyridine and 1H-pyrazole molecular scaffolds” (2016)
